Laboratory results: ChEMBL document CHEMBL1127086, “Syntheses and biological evaluations of 3'-deoxy-3'-C-branched-chain-substituted nucleosides” (1993)
The source made the active and inactive calls. No cut-off for these calls is given here.

Key:
CCRF-CEM = assay: Tested in vitro for anticancer activity against replication of human CCRF-CEM lymphoblastic cell line after 72 hr incubation; type: functional; conditions: read-out: ED50 (the source's name)
How it was run: (§1)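 Suspension cultures at 37 °C, 5% CO₂. L1210, P388 and S-180 were grown in Fisher's medium and CCRF-CEM in RPMI 1640, each with 10% horse serum. Exponentially growing cells at 2 × 10⁴ cells/mL were exposed to various concentrations and counted at 24, 48 and 72 h. ED₅₀ for 50% growth inhibition at 72 h was estimated from dose-response curves, ≥2 independent experiments.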

L1210 = assay: Tested in vitro for anticancer activity against replication of murine leukemia L1210 cell line after 72 hr incubation; type: functional; conditions: Mus musculus, L1210, 72 h; read-out: ED50 (the source's name); how it was run: as §1
P388 = assay: Tested in vitro for anticancer activity against replication of murine leukemia P388 cell line after 72 hr incubation; type: functional; conditions: Mus musculus, P388, 72 h; read-out: ED50 (the source's name); how it was run: as §1
[1] = Tested in vitro for anticancer activity against replication of murine Sarcoma 180 cell line after 72 h incubation; type: functional; conditions: Mus musculus, 180, 72 h; read-out: ED50 (the source's name); how it was run: as §1
[2] = target: T1, Thymidine kinase, cytosolic (Homo sapiens) (UniProt P04183); assay: […] thymidine kinase activity from K562 mammalian cells at 500 uM concentration; type: cell-based
T1 sequence (whole entry): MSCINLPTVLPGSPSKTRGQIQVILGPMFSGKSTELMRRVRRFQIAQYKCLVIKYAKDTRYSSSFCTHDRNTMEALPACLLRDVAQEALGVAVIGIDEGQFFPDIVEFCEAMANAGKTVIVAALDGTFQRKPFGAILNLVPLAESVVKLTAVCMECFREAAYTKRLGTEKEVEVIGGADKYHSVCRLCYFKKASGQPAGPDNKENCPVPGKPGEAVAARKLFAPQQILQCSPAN

[3] = test system: Thymidine kinase (Human herpesvirus 1); assay: Antiviral activity against thymidine kinase from Herpes simplex virus type-1 (KOS Strain) infected HeLa (Bu-25-TK-) cells at 500 uM concentration
[4] = test system: Thymidine kinase (Human herpesvirus 2); assay: Antiviral activity against thymidine kinase from Herpes simplex virus type-2 (333 Strain) infected HeLa (Bu-25-TK-) cells at 500 uM concentration
MT2 [5] = assay: Antiviral activity against HIV-1(HTLV-III B) in MT-2 cells; Not active uM concentration; type: functional, cell-based; conditions: Homo sapiens
How it was run: (§2)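 MT-2 cells, 1 × 10⁴ per well in triplicate wells, infected with HIV-1 (HTLV-III) at MOI 0.5 TCID₅₀/cell, then given serial drug dilutions. MTT added after 7 days. Antiviral effect taken from A₅₇₀ of infected cells compared with A₅₇₀ of uninfected drug-free cells. Concentrations tested up to 100 μM.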

MT2 [6] = assay: Antiviral activity against HIV-1(HTLV-III B) in MT-2 cells at 100 uM; Not active up to 100 uM concentration; type: functional, cell-based; conditions: Homo sapiens; how it was run: as §2

SMILES	EC50 (CCRF-CEM) [µM]	EC50 (L1210) [µM]	EC50 (P388) [µM]	EC50 [1] [µM]	inhibition [2] [%]	inhibition [3] [%]	inhibition [4] [%]	inhibition (MT2 [5])	inhibition (MT2 [6])
Cc1cn([C@@H]2O[C@H](CO)[C@@H](CO)[C@H]2O)c(=O)[nH]c1=O	> 100	> 100	> 100	> 100	3	2.6	0		
Cc1cn([C@H]2C[C@H](CN)[C@@H](CO)O2)c(=O)[nH]c1=O	> 100	> 100	> 100	> 100					
Cc1cn([C@@H]2O[C@H](CO)[C@@H](CN=[N+]=[N-])[C@@H]2O)c(=O)[nH]c1=O	> 100	10	> 100	> 100				inactive	
Cc1cn([C@@H]2O[C@H](CO)[C@@H](CO)[C@@H]2O)c(=O)[nH]c1=O	> 100	> 100	> 100	> 100	0.7	11.7	6.9		
Cc1cn([C@@H]2O[C@H](CO)[C@@H](CN)[C@@H]2O)c(=O)[nH]c1=O	> 100	> 100	> 100	> 100					
Cc1cn([C@@H]2O[C@H](CO)[C@@H](CF)[C@@H]2O)c(=O)[nH]c1=O	> 100	> 100	> 100	> 100	7.1	13.8	10.9	inactive	
Cc1cn([C@H]2C[C@H](CF)[C@@H](CO)O2)c(=O)[nH]c1=O	> 100	> 100	> 100	> 100	5.4	85.2	4		inactive
Cc1cn([C@H]2C[C@H](CN=[N+]=[N-])[C@@H](CO)O2)c(=O)[nH]c1=O	> 100	> 100	> 100	> 100				inactive	
Cc1cn([C@@H]2O[C@H](CO)[C@@H](CN)[C@H]2O)c(=O)[nH]c1=O	> 100	> 100	> 100	> 100					
Cc1cn([C@@H]2O[C@H](CO)[C@@H](CN=[N+]=[N-])[C@H]2O)c(=O)[nH]c1=O	> 100	> 100	> 100	> 100				inactive	
Cc1cn([C@H]2C[C@H](CO)[C@@H](CO)O2)c(=O)[nH]c1=O	1	50	5	10	3	59.1	0		
Cc1cn([C@@H]2O[C@H](CO)[C@@H](CF)[C@H]2O)c(=O)[nH]c1=O	> 100	> 100	> 100	> 100	2.5	7	4.9		inactive
Cc1cn([C@@H]2O[C@H](CO)[C@@H](O)[C@@H]2O)c(=O)[nH]c1=O					5				
